Experimental data taken from ChEMBL document CHEMBL3734698, “1H-Pyrazolo[3,4-g]hexahydro-isoquinolines as potent GR antagonists with reduced hERG inhibition and an improved pharmacokinetic profile” (Bioorg Med Chem Lett, 2015).

target: T1, hERG (KCNH2) (Homo sapiens, UniProt Q12809); assay: Inhibition of human ERG at 10 uM by patch clamp technique; settings: not given
T1 sequence (Q12809 whole entry): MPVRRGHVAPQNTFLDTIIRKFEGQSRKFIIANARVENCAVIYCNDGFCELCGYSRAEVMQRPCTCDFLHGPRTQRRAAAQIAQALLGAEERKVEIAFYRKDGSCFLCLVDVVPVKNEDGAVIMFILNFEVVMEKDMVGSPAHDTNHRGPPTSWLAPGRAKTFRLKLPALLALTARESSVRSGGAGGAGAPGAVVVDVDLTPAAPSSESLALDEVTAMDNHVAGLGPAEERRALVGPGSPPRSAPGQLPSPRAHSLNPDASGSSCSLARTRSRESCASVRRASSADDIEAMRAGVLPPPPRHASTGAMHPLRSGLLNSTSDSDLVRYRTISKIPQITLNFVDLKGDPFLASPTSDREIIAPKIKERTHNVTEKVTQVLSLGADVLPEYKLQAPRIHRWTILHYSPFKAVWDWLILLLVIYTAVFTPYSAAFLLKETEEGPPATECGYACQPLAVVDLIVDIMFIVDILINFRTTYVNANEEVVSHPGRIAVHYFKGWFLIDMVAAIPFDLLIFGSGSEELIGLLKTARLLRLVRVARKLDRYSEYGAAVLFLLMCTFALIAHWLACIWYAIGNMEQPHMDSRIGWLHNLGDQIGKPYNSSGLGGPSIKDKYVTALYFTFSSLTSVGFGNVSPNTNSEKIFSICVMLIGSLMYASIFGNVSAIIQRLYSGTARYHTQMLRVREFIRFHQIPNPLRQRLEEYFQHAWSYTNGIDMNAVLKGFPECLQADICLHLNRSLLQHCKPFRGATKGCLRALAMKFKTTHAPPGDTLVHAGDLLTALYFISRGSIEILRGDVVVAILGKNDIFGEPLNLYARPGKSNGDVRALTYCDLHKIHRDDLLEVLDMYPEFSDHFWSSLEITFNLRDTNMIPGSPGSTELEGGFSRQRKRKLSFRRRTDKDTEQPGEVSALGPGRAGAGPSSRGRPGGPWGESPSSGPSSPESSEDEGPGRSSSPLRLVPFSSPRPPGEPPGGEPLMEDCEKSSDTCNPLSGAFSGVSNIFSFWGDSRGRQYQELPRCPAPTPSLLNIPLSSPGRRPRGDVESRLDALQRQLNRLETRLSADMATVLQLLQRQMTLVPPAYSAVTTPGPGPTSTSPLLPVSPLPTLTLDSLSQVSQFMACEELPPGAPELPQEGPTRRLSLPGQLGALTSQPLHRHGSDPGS

Row | SMILES | inhibition at 10 µM [%]
1 | O=C(c1ccccn1)[C@]12Cc3cnn(-c4ccc(F)cc4)c3C=C1CCN(S(=O)(=O)c1cccc(Cl)c1)C2 | 35
2 | Cc1cccc(S(=O)(=O)N2CCC3=Cc4c(cnn4-c4ccc(F)cc4)C[C@]3(C(=O)c3ccccn3)C2)c1 | 30
3 | O=C(c1ccccn1)[C@]12Cc3cnn(-c4ccc(F)cc4)c3C=C1CCN(S(=O)(=O)c1ccc(C(F)(F)F)c(F)c1)C2 | 17

target: T1, hERG (KCNH2); assay: Inhibition of human ERG at 1 uM by patch clamp technique; settings: not given

Row | SMILES | inhibition at 1 µM [%]
4 | O=C(c1ccccn1)[C@]12Cc3cnn(-c4ccc(F)cc4)c3C=C1CCN(S(=O)(=O)c1cccc(Cl)c1)C2 | 14
5 | Cc1cccc(S(=O)(=O)N2CCC3=Cc4c(cnn4-c4ccc(F)cc4)C[C@]3(C(=O)c3ccccn3)C2)c1 | 17
6 | O=C(c1ccccn1)[C@]12Cc3cnn(-c4ccc(F)cc4)c3C=C1CCN(S(=O)(=O)c1ccc(C(F)(F)F)c(F)c1)C2 | 8

tested on: not listed separately; assay: Cmax in rat at 5 mg/kg, po; assay type: ADME, organism-based; set-up: dose 5 mg/kg, route oral; settings: in vivo
Procedure, shortened: (§1)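 Rat pharmacokinetics: oral dosing at 5 mg/kg in 10% DMSO in 0.5% aqueous methyl cellulose. Intravenous dosing at 1 mg/kg in 10% DMSO, 45% PEG400 and 45% propylene glycol. Plasma Cmax was taken after the oral dose and clearance after the iv dose, and oral bioavailability was derived.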

Row | SMILES | Cmax [ng/mL]
7 | O=C(c1ccccn1)[C@]12Cc3cnn(-c4ccc(F)cc4)c3C=C1CCN(S(=O)(=O)c1cccc(Cl)c1)C2 | 112
8 | O=C(c1ccccn1)[C@]12Cc3cnn(-c4ccc(F)cc4)c3C=C1CCN(S(=O)(=O)c1ccc(C(F)(F)F)c(F)c1)C2 | 322

tested on: not listed separately; assay: Clearance in rat at 1 mg/kg, iv; assay type: ADME, organism-based; settings: in vivo; procedure, shortened: as §1

Row | SMILES | clearance [mL/min/kg]
9 | O=C(c1ccccn1)[C@]12Cc3cnn(-c4ccc(F)cc4)c3C=C1CCN(S(=O)(=O)c1cccc(Cl)c1)C2 | 70
10 | O=C(c1ccccn1)[C@]12Cc3cnn(-c4ccc(F)cc4)c3C=C1CCN(S(=O)(=O)c1ccc(C(F)(F)F)c(F)c1)C2 | 28.7

target: T2, Glucocorticoid receptor (Homo sapiens, UniProt P04150); assay: Antagonist activity at glucocorticoid receptor in human HepG2 cells assessed as inhibition of glucocorticoid-induced TAT activity after 24 hrs; assay type: cell-based; settings: not given
T2 sequence (P04150 whole entry): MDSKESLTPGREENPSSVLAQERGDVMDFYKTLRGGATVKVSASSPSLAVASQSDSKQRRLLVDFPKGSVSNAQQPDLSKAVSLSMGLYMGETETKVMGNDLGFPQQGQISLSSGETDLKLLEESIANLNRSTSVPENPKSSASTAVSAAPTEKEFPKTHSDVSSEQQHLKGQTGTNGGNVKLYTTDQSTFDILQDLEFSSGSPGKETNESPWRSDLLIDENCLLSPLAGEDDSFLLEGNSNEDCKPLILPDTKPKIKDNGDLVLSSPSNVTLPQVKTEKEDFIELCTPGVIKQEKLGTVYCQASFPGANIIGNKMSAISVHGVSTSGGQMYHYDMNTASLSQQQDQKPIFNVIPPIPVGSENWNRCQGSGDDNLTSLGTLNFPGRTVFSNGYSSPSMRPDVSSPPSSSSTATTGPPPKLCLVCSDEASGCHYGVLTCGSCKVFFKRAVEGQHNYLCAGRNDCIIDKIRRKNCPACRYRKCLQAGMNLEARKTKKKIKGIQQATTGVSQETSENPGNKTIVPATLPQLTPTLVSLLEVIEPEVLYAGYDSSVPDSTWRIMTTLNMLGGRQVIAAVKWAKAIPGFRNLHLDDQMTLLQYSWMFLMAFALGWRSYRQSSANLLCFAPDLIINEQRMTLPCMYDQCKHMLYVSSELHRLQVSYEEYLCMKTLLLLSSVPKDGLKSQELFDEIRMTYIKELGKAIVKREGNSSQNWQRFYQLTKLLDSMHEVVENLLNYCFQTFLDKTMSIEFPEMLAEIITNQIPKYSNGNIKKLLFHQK

Row | SMILES | Ki [nM]
11 | O=C(c1ccccn1)[C@]12Cc3cnn(-c4ccc(F)cc4)c3C=C1CCN(S(=O)(=O)c1cccc(Cl)c1)C2 | 11
12 | Cc1cccc(S(=O)(=O)N2CCC3=Cc4c(cnn4-c4ccc(F)cc4)C[C@]3(C(=O)c3ccccn3)C2)c1 | 6.8
13 | O=C(c1ccccn1)[C@]12Cc3cnn(-c4ccc(F)cc4)c3C=C1CCN(S(=O)(=O)c1ccc(C(F)(F)F)c(F)c1)C2 | 11

target: T2, Glucocorticoid receptor; assay: Binding affinity to human recombinant glucocorticoid receptor by fluorescence polarization assay; settings: not given

Row | SMILES | Ki [nM]
14 | O=C(c1ccccn1)[C@]12Cc3cnn(-c4ccc(F)cc4)c3C=C1CCN(S(=O)(=O)c1cccc(Cl)c1)C2 | 0.25
15 | Cc1cccc(S(=O)(=O)N2CCC3=Cc4c(cnn4-c4ccc(F)cc4)C[C@]3(C(=O)c3ccccn3)C2)c1 | 0.14
16 | O=C(c1ccccn1)[C@]12Cc3cnn(-c4ccc(F)cc4)c3C=C1CCN(S(=O)(=O)c1ccc(C(F)(F)F)c(F)c1)C2 | 0.29
